The record followed here is ChEMBL document CHEMBL4396890, “Synthesis, Biological Evaluation, Structure-Activity Relationship, and Mechanism of Action Studies of Quinoline-Metronidazole Derivatives Against Experimental Visceral Leishmaniasis” (J Med Chem, 2019).

Molecules are shown by their SMILES. The source made the active and inactive calls. The calls are words filed in the database; no cut-off is given here.

Series [1] deals with Leishmania donovani. In words: Antileishmanial activity against Leishmania donovani MHOM/IN/80/Dd8 promastigotes infected in BALB/c mouse assessed as reduction in parasite load in spleen at 25 mg/kg, ip administered once daily for 5 days measured 7 days post dose by giemsa staining-based assay relative to control. The format is functional. Further details: scale not given: the % may be the effect or the level left. A digest of the protocol:
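Hamster-passaged strain was transformed to promastigotes. Stationary-phase cells (2 × 10^7 in 0.2 mL PBS) were injected into the tail vein of BALB/c mice. From day 15 post-infection, mice received compound ip in 8% DMSO in PBS for 5 consecutive days, 5 mice per group. Mice were killed day 7 post-treatment. Liver and spleen burden was read from Giemsa-stained stamp smears as LDU.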

Series [2] relates to Leishmania donovani. In words: Induction of plasma membrane permeabilization in Leishmania donovani MHOM/IN/80/Dd8 promastigotes assessed as increase in fluorescence at MIC measured after 4 hrs by sytox green dye based flow cytometry relative to 0.1 % triton-X 100. It counts as functional.
Series [3] relates to Leishmania donovani. In words: Induction of plasma membrane permeabilization in Leishmania donovani MHOM/IN/80/Dd8 promastigotes assessed as non specific pore formation at MIC measured after 4 hrs by sytox green dye based flow cytometry. The format is functional, organism-based.
Series [4] concerns Leishmania donovani. In words: Induction of apoptosis in Leishmania donovani MHOM/IN/80/Dd8 promastigotes assessed as late apoptotic cells at 50 uM measured after 12 hrs by Annexin V-FITC/propidium iodide staining based assay (reference value: 0.02%). It counts as functional.
Series [5] has as its system Leishmania donovani. The experiment in a line: Induction of apoptosis in Leishmania donovani MHOM/IN/80/Dd8 promastigotes assessed as late apoptotic cells at 50 uM measured after 24 hrs by Annexin V-FITC/propidium iodide staining based assay (reference value: 0.46%). The format is functional.
Series [6] concerns Leishmania donovani. In words: Induction of apoptosis in Leishmania donovani MHOM/IN/80/Dd8 promastigotes assessed as late apoptotic cells at 50 uM measured after 24 hrs by Annexin V-FITC/propidium iodide staining based assay (reference value: 0.02%). It counts as functional.
Series [7] deals with Leishmania donovani. In words: Induction of apoptosis in Leishmania donovani MHOM/IN/80/Dd8 promastigotes assessed as early apoptotic cells at 50 uM measured after 48 hrs by Annexin V-FITC/propidium iodide staining based assay (reference value: 6.91%). The format is functional.
Series [8] concerns Leishmania donovani. In words: Induction of mitochondrial potential loss in Leishmania donovani MHOM/IN/80/Dd8 promastigotes at 50 uM by JC1 dye-based flow cytometry. It counts as functional, organism-based. The settings on record: TDE = time-dependent effect. A digest of the protocol: (§1)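 Exponential-phase promastigotes were incubated with 50 μM compound for 6−48 h, or 0.1% DMSO vehicle. CCCP (50 μM) served as positive control. After JC-1 staining, the red-to-green fluorescence shift was measured by flow cytometry.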

Series [9] deals with Leishmania donovani. In words: Induction of apoptosis in Leishmania donovani MHOM/IN/80/Dd8 promastigotes assessed as increase in meta-caspase activity at 50 uM using BOC-GRR-AMC as substrate preincubated for 1 hr followed by substrate addition and measured after 2 hrs in presence of meta-caspase inhibitor antipain by fluorometric assay. It counts as functional, organism-based. A digest of the protocol:
(§2)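 Log-phase promastigotes were pretreated for 1 h with antipain (1 μM) or zVAD-fmk (100 μM), then exposed to 50 μM compound or 0.1% DMSO. Metacaspase activity in lysates was read with fluorogenic BOC-GRR-AMC and expressed as RFU per mg protein.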

Series [10] relates to Leishmania donovani. In words: Induction of apoptosis in Leishmania donovani MHOM/IN/80/Dd8 promastigotes assessed as increase in meta-caspase activity at 50 uM using BOC-GRR-AMC as substrate preincubated for 1 hr followed by substrate addition and measured after 2 hrs in presence of caspase inhibitor zVAD-fmk by fluorometric assay. It counts as functional, organism-based. A digest of the protocol: as §2

In series [11] the test system is Leishmania donovani. In words: Induction of apoptosis in Leishmania donovani MHOM/IN/80/Dd8 promastigotes assessed as increase in meta-caspase activity at 50 uM using BOC-GRR-AMC as substrate preincubated for 1 hr followed by substrate addition and measured after 2 hrs by fluorometric assay relative to control. It counts as functional. Summed up:
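Log-phase promastigotes treated with 50 μM for 24 and 48 h, with or without 1 h pretreatment with antipain (1 μM) or zVAD-fmk (100 μM). Vehicle control was 0.1% DMSO. Metacaspase activity in cell lysates measured with fluorogenic BOC-GRR-AMC, given as relative fluorescence units per mg protein.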

In series [12] the test system is Leishmania donovani. The experiment in a line: Induction of mitochondrial potential loss in Leishmania donovani MHOM/IN/80/Dd8 promastigotes assessed as shift in red to green fluorescence at 50 uM after 12 hrs by JC1 dye-based flow cytometry (reference value: 7.37%). The format is functional. A digest of the protocol: as §1
For series [13], the system named is Leishmania donovani. In words: Induction of mitochondrial potential loss in Leishmania donovani MHOM/IN/80/Dd8 promastigotes assessed as shift in red to green fluorescence at 50 uM after 48 hrs by JC1 dye-based flow cytometry (reference value: 7.37%). The format is functional. A digest of the protocol: as §1
The subject of series [14] is Leishmania donovani. In words: Induction of mitochondrial membrane disruption in Leishmania donovani MHOM/IN/80/Dd8 promastigotes assessed as increase in cytochrome c release from mitochondria to cytosol at 50 uM measured after 6 to 48 hrs by immunoblot analysis. The format is functional, organism-based. A digest of the protocol:
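Promastigotes were treated with 50 μM compound for 6−48 h, or 0.1% DMSO for 48 h. Mitochondrial and cytosolic fractions were immunoblotted for cytochrome c, with COX-IV and β-tubulin as fraction loading controls.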

In series [15] the test system is Leishmania donovani. In words: Induction of mitochondrial membrane disruption in Leishmania donovani MHOM/IN/80/Dd8 promastigotes assessed as reduction in intracellular ATP level at 50 uM measured after 6 to 48 hrs by luciferase-based assay relative to control. The format is functional. A digest of the protocol: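 Promastigotes were incubated with 0.1% DMSO or 50 μM compound for 6−48 h. Cytosolic ATP was quantified by bioluminescence assay. At least 3 independent experiments in duplicate.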

For series [16], the system named is Leishmania donovani. In words: Induction of reactive oxygen species generation in Leishmania donovani MHOM/IN/80/Dd8 promastigotes at 50 uM measured after 12 hrs by H2DCFDA probe-based flow cytometry (reference value: 7%). The format is functional.
The test system of series [17] is Leishmania donovani. In words: Induction of reactive oxygen species generation in Leishmania donovani MHOM/IN/80/Dd8 promastigotes at 50 uM measured after 24 hrs by H2DCFDA probe-based flow cytometry (reference value: 7%). It counts as functional.
In series [18] the test system is Leishmania donovani. The experiment in a line: Induction of nitric oxide generation in Leishmania donovani MHOM/IN/80/Dd8 promastigotes assessed as increase in fluorescence at 50 uM measured after 6 hrs by DAF-2DA dye-based flow cytometry relative to control. It counts as functional. Summed up: (§3)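 Log-phase promastigotes exposed to 50 μM for 6–18 h, vehicle control 0.1% DMSO, then labelled with 40 μM DAF-2DA. Fluorescence (GMFC) read by flow cytometry and expressed as fold change over vehicle. At least 3 independent experiments in duplicate.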

Series [19] deals with Leishmania donovani. In words: Induction of nitric oxide generation in Leishmania donovani MHOM/IN/80/Dd8 promastigotes assessed as increase in fluorescence at 50 uM measured after 12 hrs by DAF-2DA dye-based flow cytometry relative to control. It counts as functional. A digest of the protocol: as §3
Series [20] in a line: Tmax in BALB/c mouse at 50 mg/kg, po administered via gavage by LC-MS/MS analysis. It counts as ADME, organism-based. The note with it: in vivo.
Series [21] in a line: AUC (0 to 48 hrs) in BALB/c mouse at 50 mg/kg, po administered via gavage by LC-MS/MS analysis. The format is ADME, organism-based. Further details: time < 48 hr, dose 50 mg/kg, route oral. The settings on record: in vivo.
Series [22] can be described thus: Apparent volume of distribution in BALB/c mouse at 50 mg/kg, po administered via gavage by LC-MS/MS analysis. The format is ADME, organism-based. The settings on record: in vivo.
Series [23] is described as follows: Clearance in BALB/c mouse at 50 mg/kg, po administered via gavage by LC-MS/MS analysis. The settings on record: in vivo. It counts as ADME, organism-based.

Turning to `Cc1cc(-c2ccc(OCCn3c([N+](=O)[O-])cnc3C)cc2)nc2ccccc12`, the Activity in series [1] was greater than 62%; in series [2], 3.63%; in series [4], 1.43%; in [5], 48.14%; in series [6] it was 10.04%; in series [7], 18.07%. Besides, the Activity result in series [8] was “Tde”; in [12], 33.15%; in [13] it was 68.76%; in series [16], 31.61%; in series [17], 41.41%. For the same compound, the outcome in series [3] was inactive. Also, the inhibition result in series [9] is “inactive”. Further, the inhibition entry in series [10] is “Active”. Besides, the “fold change (FC)” value was determined as 3.8 in [11], 1.75 in series [18] and 3.6 in series [19]. Moreover, the outcome in series [14] was Active. Moreover, in series [15], the Imax is greater than 67%. In series [20], the Tmax amounted to 45 min. Moreover, the area under the curve AUC(0-t) at 48 h in series [21] is 18200 ng·h/mL. The “Vd(app)” value in series [22] came to 15.98 L/kg. For the same compound, the CL/F in series [23] is 45.8 mL/min/kg.
